Source: ChEMBL document CHEMBL1143242, “Specific small-molecule activator of Aurora kinase A induces autophosphorylation in a cell-free system” (J Med Chem, 2008)
Activity calls are given as the source filed them. The rule behind the calls is not given here.

T1: Aurora kinase A (Homo sapiens) (UniProt O14965)
T1 sequence (whole entry): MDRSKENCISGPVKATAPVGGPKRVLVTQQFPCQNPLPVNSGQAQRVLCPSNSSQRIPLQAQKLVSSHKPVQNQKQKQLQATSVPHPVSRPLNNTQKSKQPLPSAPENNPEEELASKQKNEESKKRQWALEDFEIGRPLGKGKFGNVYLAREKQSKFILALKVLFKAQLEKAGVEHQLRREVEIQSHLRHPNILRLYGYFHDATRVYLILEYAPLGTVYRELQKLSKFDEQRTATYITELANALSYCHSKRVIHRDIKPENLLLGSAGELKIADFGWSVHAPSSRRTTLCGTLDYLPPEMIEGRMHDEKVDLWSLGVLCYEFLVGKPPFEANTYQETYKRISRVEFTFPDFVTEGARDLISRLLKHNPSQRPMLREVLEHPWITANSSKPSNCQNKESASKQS

B1: Aurora kinase A (Homo sapiens), O14965 (protein)
chain: MDRSKENCISGPVKATAPVGGPKRVLVTQQFPCQNPLPVNSGQAQRVLCPSNSSQRIPLQAQKLVSSHKPVQNQKQKQLQATSVPHPVSRPLNNTQKSKQPLPSAPENNPEEELASKQKNEESKKRQWALEDFEIGRPLGKGKFGNVYLAREKQSKFILALKVLFKAQLEKAGVEHQLRREVEIQSHLRHPNILRLYGYFHDATRVYLILEYAPLGTVYRELQKLSKFDEQRTATYITELANALSYCHSKRVIHRDIKPENLLLGSAGELKIADFGWSVHAPSSRRTTLCGTLDYLPPEMIEGRMHDEKVDLWSLGVLCYEFLVGKPPFEANTYQETYKRISRVEFTFPDFVTEGARDLISRLLKHNPSQRPMLREVLEHPWITANSSKPSNCQNKESASKQS

Assays:
[1] = target: T1, Aurora kinase A (Homo sapiens); assay: Binding affinity to human AURA expressed in baculovirus in presence of anacardic acid
Procedure, shortened: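 Baculovirus-expressed, C-terminally His6-tagged AURA purified on Ni-NTA. Intrinsic fluorescence quenching was read at 301 nm (excitation 280 nm), with inner-filter correction. Ka came from double-reciprocal FR and the Chipman method.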

[2] = target: T1, Aurora kinase A (Homo sapiens); assay: Binding affinity to human AURA expressed in baculovirus
Procedure, shortened: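 Baculovirus-expressed, C-terminally His6-tagged AURA purified on Ni-NTA. Excitation was at 280 nm and quenching of intrinsic fluorescence was read at 301 nm, with inner-filter correction. FR came from a double-reciprocal plot, and Ka was calculated by the Chipman method.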

[3] = target: T1, Aurora kinase A (Homo sapiens); assay: Binding affinity to human AURA expressed in baculovirus in presence of ATP
[4] = target: T1, Aurora kinase A (Homo sapiens); assay: Activation of human AURA mediated histone H3 phosphorylation by phosphoimager analyzer
Procedure, shortened: (§1)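 Compound (5–50 µM, in DMSO) preincubated 5 min at 30 °C, then [γ-32P]ATP added for 10 min. 25% TCA precipitation, 15% SDS-PAGE, autoradiography; phosphoimager quantitation of relative intensity versus DMSO control.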

[5] = target: T1, Aurora kinase A (Homo sapiens); assay: Activation of human AURA autophosphorylation activity
Procedure, shortened: (§2)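 Autophosphorylation read from the same gels: 1.5 µg histone H3 with AURA (40 ng) or AURB (120 ng) and [γ-32P]ATP, with or without compound at 25 and 50 µM in DMSO. Reactions precipitated with 25% TCA, resolved on 15% SDS-PAGE, then autoradiographed.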

[6] = target: T1, Aurora kinase A (Homo sapiens); assay: Activation of human AURA assessed as histone H3 phosphorylation; procedure, shortened: as §1
[7] = target: Aurora kinase B (Homo sapiens) (UniProt Q96GD4); assay: Activation of human AURB mediated histone H3 phosphorylation by phosphoimager analyzer; procedure, shortened: as §1
[8] = target: Aurora kinase B (Homo sapiens) (UniProt Q96GD4); assay: Activation of human AURB autophosphorylation activity; procedure, shortened: as §2
[9] = target: T1, Aurora kinase A (Homo sapiens); assay: Activation of human AURA activity expressed in baculovirus cells by time course assay
[10] = substrate: C=CC/C=C\C/C=C\CCCCCCCc1cccc(O)c1C(=O)O; assay: Activity of human AURA expressed in baculovirus at 50 uM by phosphorimager analyzer; procedure, shortened: as §1
[11] = substrate: C=CC/C=C\C/C=C\CCCCCCCc1cccc(O)c1C(=O)O; assay: Ratio of Kcat for human AURA to Km for human AURA
Procedure, shortened: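 AURA kinase assay with H3 substrate, with increasing [γ-32P]ATP (2.5–15 µM) in the presence of DMSO or 50 µM compound; 5 min 30 °C preincubation, 10 min reaction, TCA precipitation, PAGE and phosphoimager quantitation. Km, Vmax and kcat fitted from activity against ATP concentration.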

Aurora kinase B (Homo sapiens), sequence (Q96GD4 whole entry): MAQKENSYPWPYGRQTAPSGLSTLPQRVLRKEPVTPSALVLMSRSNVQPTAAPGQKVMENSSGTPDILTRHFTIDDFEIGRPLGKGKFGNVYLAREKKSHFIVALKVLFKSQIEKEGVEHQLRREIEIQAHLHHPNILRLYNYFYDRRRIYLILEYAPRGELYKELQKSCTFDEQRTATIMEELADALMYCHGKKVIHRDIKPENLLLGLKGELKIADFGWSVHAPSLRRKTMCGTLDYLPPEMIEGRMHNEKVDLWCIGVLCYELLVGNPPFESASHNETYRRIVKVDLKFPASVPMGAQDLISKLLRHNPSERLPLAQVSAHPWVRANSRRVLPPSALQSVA

| Molecule | Ka [1] [nM⁻¹] | Ka [2] [µM⁻¹] | Ka [3] [µM⁻¹] | Activity [4] | Activity [5] | Activity [6] | Activity [7] | Activity [8] | Activity [9] | Km [10] [mM] | Vmax [10] [mmol/min/mg] | kcat [10] [s⁻¹] | kcat/Km [11] [M⁻¹ s⁻¹] |
| --- | --- | --- | --- | --- | --- | --- | --- | --- | --- | --- | --- | --- | --- |
| Nc1ncnc2c1ncn2[C@@H]1O[C@H](COP(=O)(O)OP(=O)(O)OP(=O)(O)O)[C@@H](O)[C@H]1O | 27.5 | 5.7 |  |  |  |  |  |  |  |  |  |  |  |
| C=CC/C=C\C/C=C\CCCCCCCc1cccc(O)c1C(=O)O |  | 5.2 | 10.1 | Active | Active | Dose-dependent effect | inactive | inactive | Active |  |  |  |  |
| B1 |  |  |  |  |  |  |  |  |  | 40.2 | 62.5 | 282 | 6990 |
